Test results from ChEMBL document CHEMBL1138795, “Inhibition of nucleoside transport by new analogues of 4-nitrobenzylthioinosine: replacement of the ribose moiety by substituted benzyl groups” (J Med Chem, 2004).

Target: T1, Equilibrative nucleoside transporter 1 (Homo sapiens, UniProt Q99808)
T1 sequence (Q99808 whole entry): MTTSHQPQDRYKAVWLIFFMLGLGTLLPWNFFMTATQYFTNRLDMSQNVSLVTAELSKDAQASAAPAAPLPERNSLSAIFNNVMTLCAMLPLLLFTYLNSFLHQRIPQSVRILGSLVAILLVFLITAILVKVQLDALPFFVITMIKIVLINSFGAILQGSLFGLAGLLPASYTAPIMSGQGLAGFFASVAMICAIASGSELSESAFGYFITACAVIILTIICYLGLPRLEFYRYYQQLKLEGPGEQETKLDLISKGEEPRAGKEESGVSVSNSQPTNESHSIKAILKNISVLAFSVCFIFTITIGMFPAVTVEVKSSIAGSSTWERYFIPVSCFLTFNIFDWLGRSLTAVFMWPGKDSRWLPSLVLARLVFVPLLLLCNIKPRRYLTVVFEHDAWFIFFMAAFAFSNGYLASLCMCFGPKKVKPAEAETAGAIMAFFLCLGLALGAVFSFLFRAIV
Test: Inhibition of [3H]NBTI binding to nucleoside transport protein of human erythrocyte membrane
Procedure, shortened: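 Equilibrium displacement of [3H]NBTI (KD 0.59 nM) from human erythrocyte ghost membranes at 25 °C. Membranes prepared by hypotonic lysis in Tris-HCl/MgCl2 pH 8.0 and resuspended in 50 mM Tris-HCl pH 7.4. Compounds giving ≥50% inhibition at 10 μM were run over a concentration range. IC50 values were converted to Ki, n = 3, reported with SEM.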

Row | SMILES | Ki
1 | O=[N+]([O-])c1ccc(CSc2ncnc3c2ncn3Cc2ccc(F)cc2F)cc1 | 4880 nM
2 | O=[N+]([O-])c1ccc(CSc2ncnc3c2ncn3Cc2ccncc2)cc1 | 2170 nM
3 | O=[N+]([O-])c1ccc(CSc2ncnc3c2ncn3CCc2ccccc2)cc1 | 2200 nM
4 | O=[N+]([O-])c1ccc(CSc2ncnc3c2ncn3Cc2cccc(C(F)(F)F)c2)cc1 | 2170 nM
5 | COc1ccc(Cn2cnc3c(SCc4ccc([N+](=O)[O-])cc4)ncnc32)cc1 | 563 nM
6 | O=[N+]([O-])c1ccc(CSc2ncnc3c2ncn3Cc2ccc(F)cc2)cc1 | 3340 nM
7 | O=[N+]([O-])c1ccc(CSc2ncnc3c2ncn3Cc2ccc(F)c(F)c2)cc1 | 653 nM
8 | O=[N+]([O-])c1ccc(CSc2ncnc3c2ncn3Cc2cc(F)ccc2F)cc1 | 1640 nM
9 | O=[N+]([O-])c1ccc(CSc2ncnc3c2ncn3Cc2cccnc2)cc1 | 2710 nM
10 | Cc1ccc(Cn2cnc3c(SCc4ccc([N+](=O)[O-])cc4)ncnc32)cc1 | 711 nM
11 | O=[N+]([O-])c1ccc(CSc2ncnc3c2ncn3CCCc2ccccc2)cc1 | 488 nM
12 | CC(C)(C)OC(=O)Nc1ccccc1Cn1cnc2c(SCc3ccc([N+](=O)[O-])cc3)ncnc21 | 422 nM
13 | O=[N+]([O-])c1ccc(CSc2ncnc3c2ncn3Cc2cc(F)cc(F)c2)cc1 | 1540 nM

Results, then the compound that gave them:

Row | Ki | SMILES
14 | 153 nM | O=[N+]([O-])c1ccc(CSc2ncnc3c2ncn3Cc2cccc(O)c2)cc1
15 | 89 nM | O=[N+]([O-])c1ccc(CSc2ncnc3c2ncn3Cc2ccccc2-c2ccsc2)cc1
16 | 86 nM | O=[N+]([O-])c1ccc(CSc2ncnc3c2ncn3Cc2ccccc2-c2cccc(C(F)(F)F)c2)cc1
17 | 212 nM | O=[N+]([O-])c1ccc(CSc2ncnc3c2ncn3Cc2cccc(Cl)c2)cc1
18 | 264 nM | COc1cccc(Cn2cnc3c(SCc4ccc([N+](=O)[O-])cc4)ncnc32)c1
19 | 236 nM | O=[N+]([O-])c1ccc(CSc2ncnc3c2ncn3Cc2ccc(Cl)cc2)cc1
20 | 111 nM | O=[N+]([O-])c1ccc(CSc2ncnc3c2ncn3Cc2ccccc2-c2ccccc2F)cc1
21 | 200 nM | O=[N+]([O-])c1ccc(CSc2ncnc3c2ncn3Cc2ccc([N+](=O)[O-])cc2)cc1
22 | 124 nM | Nc1ccccc1Cn1cnc2c(SCc3ccc([N+](=O)[O-])cc3)ncnc21
23 | 196 nM | O=[N+]([O-])c1ccc(CSc2ncnc3c2ncn3Cc2ccccc2-c2ccccc2O)cc1
24 | 126 nM | Cc1ccccc1-c1ccccc1Cn1cnc2c(SCc3ccc([N+](=O)[O-])cc3)ncnc21
25 | 39 nM | O=[N+]([O-])c1ccc(CSc2ncnc3c2ncn3Cc2ccccc2-c2ccc(C(F)(F)F)cc2)cc1
26 | 154 nM | O=[N+]([O-])c1ccc(CSc2ncnc3c2ncn3Cc2ccccc2-c2ccc(O)cc2)cc1
27 | 129 nM | O=[N+]([O-])c1ccc(CSc2ncnc3c2ncn3Cc2ccccc2-c2cccs2)cc1
28 | 281 nM | O=[N+]([O-])c1ccc(CSc2ncnc3c2ncn3Cc2ccccc2-c2ccccc2)cc1
29 | 221 nM | COc1cccc(-c2ccccc2Cn2cnc3c(SCc4ccc([N+](=O)[O-])cc4)ncnc32)c1
30 | 110 nM | COc1ccccc1Cn1cnc2c(SCc3ccc([N+](=O)[O-])cc3)ncnc21
31 | 130 nM | O=[N+]([O-])c1ccc(CSc2ncnc3c2ncn3Cc2ccc(I)cc2)cc1
32 | 39 nM | O=[N+]([O-])c1ccc(CSc2ncnc3c2ncn3Cc2ccccc2O)cc1
33 | 196 nM | O=[N+]([O-])c1ccc(CSc2ncnc3c2ncn3Cc2ccccc2-c2cccc(O)c2)cc1
34 | 104 nM | COc1ccc(-c2ccccc2Cn2cnc3c(SCc4ccc([N+](=O)[O-])cc4)ncnc32)cc1
35 | 361 nM | O=[N+]([O-])c1ccc(CSc2ncnc3c2ncn3Cc2cccc(F)c2)cc1
36 | 93 nM | O=[N+]([O-])c1ccc(CSc2ncnc3c2ncn3Cc2ccccc2-c2ccc(F)cc2)cc1
37 | 225 nM | COc1ccccc1-c1ccccc1Cn1cnc2c(SCc3ccc([N+](=O)[O-])cc3)ncnc21

Target: T2, Equilibrative nucleoside transporter 1 (Homo sapiens) (UniProt Q99808)
T2 sequence (whole entry): T1 sequence (Q99808 whole entry)
Test: Displacement of [3H]NBTI from human erythrocyte membrane at 10 uM
Procedure, shortened: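 Human erythrocyte ghost membranes (whole blood lysed in 10 mM MgCl2/10 mM Tris-HCl pH 8.0, repeated water washes, resuspended in 50 mM Tris-HCl pH 7.4, stored −80 °C) incubated to equilibrium at 25 °C with [3H]NBTI (KD 0.59 nM). Test compound at a single 10 μM concentration. Result expressed as percent displacement of specific radioligand binding.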

Row | Binding activity | SMILES
38 | 32% | O=[N+]([O-])c1ccc(CSc2ncnc3c2ncn3Cc2cccc(F)c2F)cc1
39 | 47% | COc1cc(Cn2cnc3c(SCc4ccc([N+](=O)[O-])cc4)ncnc32)cc(OC)c1
40 | 42% | O=[N+]([O-])c1ccc(CSc2ncnc3c2ncn3Cc2ccccn2)cc1
41 | 32% | O=[N+]([O-])c1ccc(CSc2ncnc3c2ncn3Cc2c(F)cccc2F)cc1
42 | 6% | O=[N+]([O-])c1ccc(CSc2ncnc3c2ncn3Cc2c(Cl)cccc2Cl)cc1
43 | 44% | O=[N+]([O-])c1ccc(CSc2ncnc3c2ncn3Cc2ccccc2Cl)cc1
44 | 24% | O=[N+]([O-])c1ccc(CSc2ncnc3c2ncn3Cc2ccc(OC(F)(F)F)cc2)cc1
45 | 38% | O=[N+]([O-])c1ccc(CSc2ncnc3c2ncn3Cc2ccccc2F)cc1
46 | 34% | O=[N+]([O-])c1ccc(CSc2ncnc3c2ncn3Cc2ccc(Cl)c(Cl)c2)cc1
